This is a sample that favours compounds with a hit; in the whole collection about 1.6% have one here.
SENP1 inh: blocks the human SENP1 SUMO protease catalytic domain; AID 624204; inhibition, % at 10 µM; 360,000 compounds, 0.21% hits; recombinant SENP1 catalytic domain, CyPet-SUMO1-YPet FRET cleavage; Q9P0U3;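 active = inhibition at least 30% at 10 µM, raw YFP signal under a set limit, fluorescence ratio 0.5 to 1.5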
Target sequence (Q9P0U3 419-644 limits assumed): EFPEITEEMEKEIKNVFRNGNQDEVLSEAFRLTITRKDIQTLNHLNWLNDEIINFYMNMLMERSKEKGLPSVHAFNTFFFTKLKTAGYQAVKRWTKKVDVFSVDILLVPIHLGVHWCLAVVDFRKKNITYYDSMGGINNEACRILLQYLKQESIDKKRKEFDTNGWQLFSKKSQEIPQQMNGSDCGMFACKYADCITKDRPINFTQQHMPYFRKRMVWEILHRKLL
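Controls: no-enzyme wells low, DMSO-plus-enzyme wells high control. Test system: human recombinant His6-tagged SENP1 catalytic domain enzyme. Reagent: SFCypet-SUMO1-SFYpet FRET protein substrate, 25 nM final. Doses: one dose per compound, 10 µM, 0.5% DMSO. Detection: FRET, CFP and YFP emission. Timing: 50 min reaction at room temperature.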
HNF4A DNA FP: change in binding of human HNF4 alpha to DNA. AID 1224865. 360,000 compounds, 0.3% hits. HNF4a-FITC DNA binding, fluorescence polarization, 1 h. P41235. activity change, % at 10 µM; in the data active = activity change above about 30%, passing the limit was not always enough
TPT1 inhibitor: blocks Candida albicans tRNA 2'-phosphotransferase; recombinant caTPT1, FP RNA substrate dephosphorylation; inhibition, % at 5 µM; 300,000 compounds, 0.81% hits;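 active = inhibition above the mean of all tested compounds plus 3 SD, set per screening campaign, cut at about 24% in these data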
Rpn11 block: Rpn11 (human) deubiquitinase inhibition. O00487. human 26S proteasome, Ub4-pepOG fluorescence polarization; 20S core pre-blocked with epoxomicin. inhibition, % at 20 µM. 360,000 compounds, 0.59% hits;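 active = inhibition at 20 µM, scaled to each plate's controls, above about 33%, limit read from the data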
CSN inh: blocks human CSN-mediated cullin deneddylation | Purified CSN, SCF-Nedd8-OG deneddylation, fluorescence polarization | inhibition, % at 12.5 µM | 360,000 compounds, 0.38% hits;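 active = pattern-corrected inhibition above about 35%, with an unprinted fluorescence ratio check between 0.5 and 1.5, limit read from the data, passing the limit was not always enough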
Target sequence (Q92905 whole entry, looked up, one chain of several): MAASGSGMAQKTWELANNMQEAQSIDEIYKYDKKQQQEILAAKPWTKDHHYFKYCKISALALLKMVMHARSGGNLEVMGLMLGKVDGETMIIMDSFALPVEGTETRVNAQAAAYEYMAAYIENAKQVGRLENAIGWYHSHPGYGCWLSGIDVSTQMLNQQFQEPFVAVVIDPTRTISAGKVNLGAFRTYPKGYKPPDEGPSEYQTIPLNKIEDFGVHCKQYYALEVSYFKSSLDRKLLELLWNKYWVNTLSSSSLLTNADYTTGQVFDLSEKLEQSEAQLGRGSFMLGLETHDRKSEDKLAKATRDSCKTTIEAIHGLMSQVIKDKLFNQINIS
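Detection – fluorescence polarization · System – HEK293T-derived human Csn5 enzyme · Controls – substrate-only high control, full reaction low control · Timing – 90 min, room temperature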
TPT1 inh confirm: TPT1 (C. albicans) inhibition, confirmation. shares compounds with TPT1 inhibitor. recombinant caTPT1, fluorescence polarization, RNase T1 coupled. inhibition, % at 5 µM. 2,400 compounds, 74% hits;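 active = inhibition above the primary screen limit, the mean inhibition of all tested compounds plus 3 SD, cut at about 25% in these data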
RNase T1 counter: RNase T1 inhibition in TPT1 counter-screen; shares compounds with TPT1 inhibitor; 2,400 compounds, 83% hits; RNase T1 cleavage, fluorescence polarization, 1536-well; inhibition, % at 5 µM;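 active = inhibition above the solvent-only control well mean plus 3 SD, limit set per screening run, cut at about 23% in these data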;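 note: inhibitors block cleavage so intact labeled substrate keeps polarization high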
Target sequence (P00651 whole entry, looked up): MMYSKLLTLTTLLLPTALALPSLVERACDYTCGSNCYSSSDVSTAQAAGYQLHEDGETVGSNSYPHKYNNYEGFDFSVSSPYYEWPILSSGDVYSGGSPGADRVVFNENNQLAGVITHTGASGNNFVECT
Of the large screens only hits and unclear results are named; the others gave an inactive call (follow-up assays come after a bar, where shown).

COC(=O)c1cc(NC(=O)c2ccccc2)c(=O)oc1C/C=N\OCc1ccc(Cl)cc1Cl	TPT1 inhibitor 31 (not shown: Rpn11 block) | TPT1 inh confirm 28 | RNase T1 counter 36
COc1cc2c(c(OC)c1OC)C(c1ccccc1C)CC(=O)O2 (centres undefined)	none (no result: TPT1 inhibitor)
Cc1cc(NC(=O)CS(=O)(=O)Cc2ccccc2)no1	none
Cc1cc(C(=O)NNC(=O)c2cccs2)c(C)o1	none (no result: TPT1 inhibitor)
Cc1cccc(/N=C/c2sc3ccccc3c2O)n1	TPT1 inhibitor 85 | TPT1 inh confirm 29 | RNase T1 counter 40
CC(=O)Nc1cc(-c2ccccc2N(C)C)cn2c(-c3cccc(C(F)(F)F)c3)cnc12	none (no result: TPT1 inhibitor)
CCOC(=O)c1sc(=NC(=O)c2cccc(OC)c2)n(C)c1C	TPT1 inhibitor 63.8 | TPT1 inh confirm inactive | RNase T1 counter inactive
NS(=O)(=O)c1ccc(-c2ccc(/C=C3\NC(=S)NC3=O)o2)cc1	HNF4A DNA FP 36, TPT1 inhibitor 45 | TPT1 inh confirm 70 | RNase T1 counter 80
O=C(C1=NN(c2ccccc2)C2C(=O)N(c3ccccc3)C(=O)C12)c1ccccc1 (centres undefined)	TPT1 inhibitor 28 | TPT1 inh confirm 32 | RNase T1 counter 45
COc1cccc2cc(C(=O)C3=C(O)C(=O)N(c4cc(C)on4)C3c3cccs3)oc12 (centres undefined)	TPT1 inhibitor 30.8 | TPT1 inh confirm inactive | RNase T1 counter 35.5
CC(C)c1ccc(C2C3CSCC=C3C(C#N)=C(N)C2(C#N)C#N)cc1 (centres undefined)	TPT1 inhibitor 36 (no result: SENP1 inh, HNF4A DNA FP, Rpn11 block, CSN inh) | TPT1 inh confirm 38 | RNase T1 counter 48
COC(=O)c1ccc(C2C(C(=O)c3cc4ccccc4o3)=C(O)C(=O)N2c2cc(C)on2)cc1 (centres undefined)	TPT1 inhibitor 43.9 | TPT1 inh confirm inactive | RNase T1 counter 25.5
O=C(NCc1ccc(F)cc1)C(=O)NCC1OCCCN1S(=O)(=O)c1cccs1 (centres undefined)	none
O=C(/C(=C(\[O-])c1ccccc1)[n+]1ccc2ccccc2c1)c1ccc(Cl)cc1	none
COc1ccc(C(=O)/C=C2\Sc3ccccc3N2C)cc1	none
C/C(=N/NC(=O)c1ccncc1)c1cc2ccc(O)cc2oc1=O	TPT1 inhibitor 60 | TPT1 inh confirm inactive | RNase T1 counter inactive
COc1ccc2c3c([nH]c2c1)[C@H]1C[C@H]2[C@H](C[C@@H](O)[C@H](OC)[C@H]2C(=O)O)CN1CC3	none
C/C(=N\Nc1ccc([N+](=O)[O-])cc1)c1ccco1	TPT1 inhibitor 47.6 | TPT1 inh confirm 55.6 | RNase T1 counter 68.8
COC(=O)c1cnn(-c2nc3c(C)cccc3s2)c1C	none
CNS(=O)(=O)c1cc(-c2nnc(N3CCOCC3)c3ccccc23)ccc1C	none
O=C(/C=C/c1ccc(N2CCC(c3ccccc3)=N2)cc1)c1ccccc1	TPT1 inhibitor 115 (no result: SENP1 inh, HNF4A DNA FP, Rpn11 block, CSN inh) | TPT1 inh confirm 119 | RNase T1 counter 114
CCCCCN1CC(=O)N2Cc3[nH]c4ccccc4c3C[C@H]2C1=O	none
C/C(=N\Nc1ccc([N+](=O)[O-])cc1)c1ccc(N)cc1	TPT1 inhibitor 37.4 | TPT1 inh confirm 33.9 | RNase T1 counter 46.0
N#Cc1c(-c2ccccc2)nc(SCC(=O)N(c2ccccc2)c2ccccc2)[nH]c1=O	TPT1 inhibitor 34 | TPT1 inh confirm inactive | RNase T1 counter inactive
CCn1c(O)c(/C=N/N=C/c2ccc(OC)cc2)c2cc(C3=NNC(=O)CC3)ccc21	HNF4A DNA FP 95.1, TPT1 inhibitor 47.3, CSN inh 89.4 (not shown: Rpn11 block) | TPT1 inh confirm 74.2 | RNase T1 counter 85.8
Cc1ccccc1N1C(=O)CSC1=C(C#N)C#N	none (not shown: Rpn11 block)
Cc1nc2ccc(C(=O)N(C)Cc3ccco3)cn2c1N(C)CC1CCCCC1	none (no result: TPT1 inhibitor)
CSCCC(C(=O)Nc1c(C)cccc1C)N1CCN(C/C=C/c2ccccc2)CC1 (centres undefined)	none (no result: TPT1 inhibitor)
Cc1ccccc1NC(=O)CCCC(=O)c1ccccc1	none
CC1=[N+](CC(=O)c2ccccc2)CCn2cccc21	TPT1 inhibitor 49 | TPT1 inh confirm inactive | RNase T1 counter inactive
Cc1ccccc1N1CCN(C2CCCN(C(=O)c3cn4cccc(C)c4n3)C2)CC1 (centres undefined)	none (no result: TPT1 inhibitor)
Cc1sc(-n2c(C)cc(/C=C3\SC(=S)NC3=O)c2C)c(C#N)c1C	HNF4A DNA FP 67, TPT1 inhibitor 45 (not shown: Rpn11 block) | TPT1 inh confirm 60 | RNase T1 counter 75
COP(=O)(OC)C(Nc1ccc(C)cc1)c1ccc(Br)cc1 (centres undefined)	none (no result: TPT1 inhibitor)
O=C(COc1cccc(NC(=O)c2cccc([N+](=O)[O-])c2)c1)c1ccc(F)cc1	TPT1 inhibitor 53 | TPT1 inh confirm inactive | RNase T1 counter inactive
O=[N+]([O-])c1ccc(/C=N/N=C/c2ccc([N+](=O)[O-])o2)o1	none (no result: TPT1 inhibitor)
COC(=O)c1cccc(CSc2nc(-c3ccccc3)c(C#N)c(=O)[nH]2)c1	TPT1 inhibitor 81 | TPT1 inh confirm inactive | RNase T1 counter inactive
CN(C)C(=O)COc1ncnc2scc(-c3ccc(F)cc3)c12	none
CCOc1ccc(NC(=O)Cc2ccccc2)c([N+](=O)[O-])c1	none
Cc1nc(N2CCN(c3ccccn3)CC2)c2c(C)c(C(=O)N3CCN(c4cccc(Cl)c4)CC3)sc2n1	none
Cc1ccc(N(Cc2ccccc2)C(=O)c2cc(S(=O)(=O)N3CCOCC3)ccc2Cl)cc1	none
CCN(CC)c1ccc(N=Nc2ncn[nH]2)cc1	TPT1 inhibitor 25 | TPT1 inh confirm 24 | RNase T1 counter 35
O=C(NCCc1ccccc1)c1cnc2sccn2c1=O	TPT1 inhibitor 33 | TPT1 inh confirm inactive | RNase T1 counter inactive
O=C(CNC(=O)c1ccco1)NNC(=O)c1cccc(Cl)c1	none (no result: TPT1 inhibitor)
CCn1nnnc1NCc1ccc(SC)cc1	none (no result: TPT1 inhibitor)
COC(=O)[C@]1(Cc2ccccc2)N[C@H](c2ccc(SC3CCCCC3)c(OC)c2)[C@@H]2C(=O)N(C)C(=O)[C@@H]21	none (no result: TPT1 inhibitor)
NNc1nc(-c2ccccc2Cl)nc2ccccc12	TPT1 inhibitor 31 | TPT1 inh confirm inactive | RNase T1 counter 33
Cc1ccc(-n2ccc(=O)c(C(=O)Nc3ccc(S(=O)(=O)Nc4onc(C)c4C)cc3)n2)cc1	none
COc1ccc(/C=c2\s/c(=C/C(=O)c3ccc(C)cc3)[nH]c2=O)cc1OC	HNF4A DNA FP 66.7, TPT1 inhibitor 103.0 (not shown: Rpn11 block) | TPT1 inh confirm 117.4 | RNase T1 counter 114.8
Cc1ccc(N2C(=O)C3C(C(=O)c4ccccc4)=NN(c4ccccc4)C3C2=O)cc1 (centres undefined)	TPT1 inhibitor 29 | TPT1 inh confirm 37 | RNase T1 counter 51
C/C(=N\Nc1ccc([N+](=O)[O-])cc1)c1ccc(N2CCOCC2)cc1	TPT1 inhibitor 31.1 | TPT1 inh confirm 45.7 | RNase T1 counter 52.5
CCc1nnc(NC(=O)CSc2sc3c(O)cc(=O)[nH]c3c2C#N)s1	TPT1 inhibitor 49, Rpn11 block 61 | TPT1 inh confirm inactive | RNase T1 counter inactive
